The term inhibition denotes the percentage by which the read-out fell short of the control. The IC50 is the concentration at which inhibition is half-maximal. Broadly, the kcat is the maximal rate divided by the concentration of active sites. Broadly, the kcat/Km is the turnover number divided by the Michaelis constant. What is called Km is the concentration of substrate that gives half-maximal velocity. As a reminder, the Kd is a measure of binding affinity in units of concentration. Usually MIC stands for the lowest concentration that inhibits growth of the organism.

SMILES strings stand for the structures. Calls of active or inactive are those of the source. No cut-off for these calls is given here.

Here are results for 16 molecules from ChEMBL document CHEMBL5543170, “Identification of Potent and Selective Inhibitors of Acanthamoeba: Structural Insights into Sterol 14α-Demethylase as a Key Drug Target” (J Med Chem, 2024).

In assay [1] the test system is Acanthamoeba castellanii. The assay can be described thus: Catalytic inhibition of Acanthamoeba castellanii CYP51 expressed in Escherichia coli HMS-174 (DE3) cells assessed as inhibition of substrate induced 14alpha-demthylation using obtusifoliol as substrate at […] incubated for 1 hr in presence of NADPH-CYP450 reductase by RP-HPLC analysis relative to control. Particulars: dose 1.5 µM.

Assay [2] is described as follows: Catalytic inhibition of Acanthamoeba castellanii CYP51 expressed in Escherichia coli HMS-174 (DE3) cells assessed as inhibition of substrate induced 14alpha-demthylation using obtusifoliol as substrate incubated for 1 hr in presence of NADPH-CYP450 reductase by RP-HPLC analysis.
The test system of assay [3] is Acanthamoeba castellanii. The assay can be described thus: Substrate activity at Acanthamoeba castellanii CYP51 expressed in Escherichia coli HMS-174 (DE3) cells assessed as Kcat measured after 60 sec by Michaelis-Menten analysis. A digest of the protocol:
(§1)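 Full-length His6-tagged CYP51, purified by Ni-NTA, Q- and CM-Sepharose, reconstituted with rat CPR (0.5 μM P450, 2 μM CPR), 37 °C. […] Rates as nmol product/min/nmol P450 vs total substrate, fitted to Michaelis–Menten hyperbola; triplicate, mean ± SD.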

Assay [4] relates to Acanthamoeba castellanii. The assay can be described thus: Substrate activity at Acanthamoeba castellanii CYP51 expressed in Escherichia coli HMS-174 (DE3) cells assessed as Kcat/Km measured after 60 sec by Michaelis-Menten analysis. The gist of the method:
as §1

Assay [5] deals with Acanthamoeba castellanii. The assay can be described thus: Substrate activity at Acanthamoeba castellanii CYP51 expressed in Escherichia coli HMS-174 (DE3) cells assessed as Km measured after 60 sec by Michaelis-Menten analysis. The gist of the method:
as §1

The nature of assay [6]: Binding affinity to Acanthamoeba castellanii CYP51 expressed in Escherichia coli HMS-174 (DE3) cells assessed as dissociation constant by UV-Visible spectrophotometry.
Assay [7] concerns Acanthamoeba castellanii. The assay can be described thus: Substrate activity at Acanthamoeba castellanii CYP51 expressed in Escherichia coli HMS-174 (DE3) cells assessed as Km measured after 20 mins by Michaelis-Menten analysis. A digest of the protocol: as §1
Assay [8] concerns Acanthamoeba castellanii. As to the kind of experiment: Substrate activity at Acanthamoeba castellanii CYP51 expressed in Escherichia coli HMS-174 (DE3) cells assessed as Kcat measured after 20 mins by Michaelis-Menten analysis. A digest of the protocol: as §1
Assay [9] deals with Acanthamoeba castellanii. As to the kind of experiment: Substrate activity at Acanthamoeba castellanii CYP51 expressed in Escherichia coli HMS-174 (DE3) cells assessed as Kcat/Km measured after 20 mins by Michaelis-Menten analysis. The gist of the method:
as §1

In assay [10] the test system is Acanthamoeba castellanii. The assay can be described thus: Anti-amoebic activity against Acanthamoeba castellanii ATCC 50491 assessed as inhibition of amoebic growth incubated for 48 hrs by resazurin dye based microtiter plate analysis. The class given is functional. A digest of the protocol: (§2)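 Trophozoites kept axenically in PYG medium at 28 °C, grown to confluence for 48 h, then diluted to 5 × 10^4 trophozoites/mL (1 × 10^4 cells per well). Azoles added from DMSO stocks via PYG to final 0.03125–64 μg/mL (twofold series); 1% DMSO controls. Incubated 48 h at 28 °C, then 0.02% resazurin added for a further 48 h. Purple-to-pink change scored as respiring cells; MIC in triplicate.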
Background: Alamar Blue is a resazurin reagent that responds to reducing activity.

The test system of assay [11] is Acanthamoeba polyphaga. As to the kind of experiment: Anti-amoebic activity against Acanthamoeba polyphaga ATCC 30461 assessed as inhibition of amoebic growth incubated for 48 hrs by resazurin dye based microtiter plate analysis. It counts as functional. A digest of the protocol:
as §2

With `C[C@@H](c1nc(-c2ccc(C#N)cc2)cs1)[C@](O)(Cn1cncn1)c1ccc(F)cc1F`, in [1], the inhibition entry was “inactive”. With `FC(F)(F)c1ccc(N(c2cccnc2)C2CCN(c3ccc(C(F)(F)F)cn3)CC2)cc1`, the half-maximal inhibitory concentration (IC50) in assay [2] was found to be 1300 nM.

Regarding `C=C(CC[C@@H](C)[C@H]1CC[C@@]2(C)C3=C(CC[C@]12C)[C@@]1(C)CC[C@H](O)[C@@H](C)[C@@H]1CC3)C(C)C` [OBTUSIFOLIOL], in [3], the kcat stood at 0.513 s⁻¹. Further, the kcat/Km in [4] was determined as 190000 M⁻¹ s⁻¹. The Km in [5] was found to be 2.7 µM. Further, the Kd in assay [6] came out at 30 nM.

As for `Clc1ccc(COC(Cn2ccnc2)c2ccc(Cl)cc2Cl)c(Cl)c1` (stereo not given), the inhibition in assay [1] came to 25%. Same read-out and setting: next, `Clc1ccccc1C(c1ccccc1)(c1ccccc1)n1ccnc1`: 82%. On to `CC(C)=CCC[C@@H](C)[C@H]1CC[C@@]2(C)C3=C(CC[C@]12C)[C@@]1(C)CC[C@H](O)C(C)(C)[C@@H]1CC3` [LANOSTEROL], for which, in assay [7], the Km worked out at 52 µM. Besides, in [8], the kcat is 0.102 s⁻¹. For the same molecule, the Kd in assay [6] is 1220 nM. In assay [9], the kcat/Km was found to be 2000 M⁻¹ s⁻¹.

As for `CC(C)(C#N)c1cc(Cn2cncn2)cc(C(C)(C)C#N)c1`, the inhibition entry in [1] is “inactive”.

As to `CC[C@@H]([C@H](C)O)n1ncn(-c2ccc(N3CCN(c4ccc(OC[C@@H]5CO[C@@](Cn6cncn6)(c6ccc(F)cc6F)C5)cc4)CC3)cc2)c1=O`, the inhibition entry in assay [1] was “inactive”.

With `N#Cc1ccc(C(c2ccc(C#N)cc2)n2cncn2)cc1`, the inhibition result in assay [1] is “inactive”. Take `O=C([C@@H](c1ccc(Cl)cc1)c1cccnc1)N1CCN(c2ccc(C(F)(F)F)cc2)CC1`: the IC50 in [2] amounted to 5500 nM.

For `O=C(N[C@@H](Cn1ccnc1)c1ccc(-c2ccc(F)cc2)cc1F)c1ccc(-c2nnc(-c3ccccc3)o2)cc1`, the MIC in [10] and in [11] was greater than 64 µg/mL in each case. For the molecule `N#Cc1ccc(COc2ccc(C#Cc3ccc(C(F)(F)[C@](O)(Cn4cnnn4)c4ccc(F)cc4F)nc3)cc2)cc1` [VT-1598], the MIC in [10] is 0.077 µM; in [11], 0.425 µM. Further, in assay [2], the half-maximal inhibitory concentration (IC50) is 250 nM. Take `CC(=O)N1CCN(c2ccc(OCC3COC(Cn4ccnc4)(c4ccc(Cl)cc4Cl)O3)cc2)CC1` (stereo not given): in assay [1], the inhibition entry is “inactive”. With `O=C(N[C@@H](Cn1ccnc1)c1ccc(Cl)cc1Cl)c1ccc(-c2nnc(-c3ccccc3)o2)cc1`, the MIC in assay [10] was 4 µM; in assay [11], greater than 64 µg/mL. For the molecule `O[C@@](Cn1cnnn1)(c1ccc(F)cc1F)C(F)(F)c1ccc(-c2ccc(OCC(F)(F)F)cc2)cn1` [OTESECONAZOLE], the minimum inhibitory concentration (MIC) in assay [10] amounted to 0.057 µM; in assay [11], 0.114 µM. As to `C[C@@H](c1ncncc1F)[C@](O)(Cn1cncn1)c1ccc(F)cc1F` [VORICONAZOLE], the figures for the MIC in assay [10] and in [11] were 0.09 µM and 0.75 µM, respectively. The inhibition in assay [1] is 85%. For the same molecule, the IC50 in [2] was 450 nM.
